Experiments:
[1] = Half life of the compound in TFA at room temperature; format: physicochemical
How it was run: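 SEM- and Boc-protected compounds in TFA (100 equiv) at room temperature. Deprotection was monitored and reported as the time to half-conversion (T1/2) and the time to full conversion.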

[2] = Stability of the compound in NaOH/THF at room temperature; format: physicochemical
How it was run: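 SEM-protected compound in 1 M NaOH (10 equiv) in THF at room temperature. Deprotection was monitored for up to 12 h.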

[3] = Half life of the compound in TBAF/THF under reflux
[4] = Half life of the compound in NaOH/THF/MeOH at room temperature; format: physicochemical
How it was run: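 Boc-protected compound in 1 M NaOH (10 equiv) in THF/MeOH at room temperature. Deprotection was followed and reported as T1/2 (half-deprotection time) and the time to complete deprotection.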

[5] = Half life of the compound in HCl/THF at room temperature; format: physicochemical
How it was run: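 Boc-protected compound in 4 M HCl (10 equiv) in THF at room temperature. Deprotection was followed over time and reported as the time to half-conversion (T1/2) and the time to completion.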

Prostaglandin E synthase = biological target: T1, Prostaglandin E synthase (Homo sapiens, UniProt O14684); experiment: Inhibition of mPGES1 (unknown origin) transfected in HEK293 cells co-expressing COX1 using arachidonic acid as substrate assessed as inhibition of PGE2 production incubated for 30 mins prior to arachidonic acid addition measured after 60 mins by HTRF assay; format: cell-based
T1 sequence (O14684 whole entry): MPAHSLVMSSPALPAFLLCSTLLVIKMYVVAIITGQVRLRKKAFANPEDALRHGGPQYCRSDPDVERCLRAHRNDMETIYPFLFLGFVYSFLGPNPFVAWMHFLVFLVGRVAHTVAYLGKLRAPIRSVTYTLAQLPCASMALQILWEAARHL
How it was run: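 Enzyme source was microsomes from HEK293 cells co-transfected with mPGES-1 and COX-1, in 100 mM Tris-HCl pH 8.0 with 5 mM EDTA, 1 mM GSH, phenol and hematin. Compound was added in DMSO (final 1%) and preincubated 30 min at room temperature. Arachidonic acid in 0.1 M KOH started the reaction, which ran 60 min at room temperature. It was stopped with 1 M HCl, neutralized with 1 M NaOH, and PGE2 was quantified by HTRF.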

Structure (SMILES)	IC50 (Prostaglandin E synthase)	further results
Cn1c(=O)c2c(nc(-c3ccccc3Cl)n2COCC[Si](C)(C)C)c2ccc(Br)cc21	–	half-life [1]: < 5 min; Stability [2]: Stable; half-life [3]: 30 min
Cn1c(=O)c2c(nc(-c3ccccc3Cl)n2C(=O)OC(C)(C)C)c2ccc(Br)cc21	–	half-life [4]: 15 min; half-life [5]: 30 min; half-life [1]: < 5 min
Nc1nc2cc(Br)ccc2c2[nH]c(-c3ccccc3Cl)nc12	1070 nM	–
CNc1nc2cc(Br)ccc2c2nc(-c3ccccc3Cl)[nH]c12	631 nM	–
CN(C)c1nc2cc(Br)ccc2c2[nH]c(-c3ccccc3Cl)nc12	387 nM	–
S=c1[nH]c2cc(Br)ccc2c2nc(-c3ccccc3Cl)[nH]c12	83 nM	–
CSc1nc2cc(Br)ccc2c2nc(-c3ccccc3Cl)[nH]c12	31 nM	–
CCSc1nc2cc(Br)ccc2c2[nH]c(-c3ccccc3Cl)nc12	59 nM	–
Cn1c(=O)c2[nH]c(-c3ccccc3Cl)nc2c2ccc(Br)cc21	85 nM	–
CCn1c(=O)c2[nH]c(-c3ccccc3Cl)nc2c2ccc(Br)cc21	106 nM	–
O=c1c2[nH]c(-c3ccccc3Cl)nc2c2ccc(Br)cc2n1Cc1ccccc1	226 nM	–
Cn1c(-c2ccccc2Cl)nc2c(=O)[nH]c3cc(Br)ccc3c21	> 10000 nM	–
Cn1c(-c2ccccc2Cl)nc2c3ccc(Br)cc3[nH]c(=O)c21	9810 nM	–
O=c1[nH]c2cc(Br)ccc2c2nc(-c3ccccc3Cl)n(Cc3ccccc3)c12	> 10000 nM	–
Cn1c(-c2ccccc2Cl)nc2c3ccc(Br)cc3n(C)c(=O)c21	> 10000 nM	–

— ChEMBL document CHEMBL2346636, “Synthesis and biological evaluation of substituted imidazoquinoline derivatives as mPGES-1 inhibitors” (Bioorg Med Chem, 2013)
